Test results as given in ChEMBL document CHEMBL3407471, “Development of potent inhibitors of pyocyanin production in Pseudomonas aeruginosa” (J Med Chem, 2015).
Each block holds one molecule with its values, some of them ahead of it. The source made the active and inactive calls. Unless noted, no cut-off for these calls is given here.

Tests used:
[1] = tested on: Pseudomonas aeruginosa; assay: Inhibition of quorum sensing activity in wild-type Pseudomonas aeruginosa PA14 assessed as inhibition of pyocyanin production by spectrophotometry relative to control; format: functional
How it was run: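 Pyocyanin produced by wild-type PA14, read by absorbance at 695 nm, across a range of compound levels. IC50 derived from the dose–response.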

[2] = tested on: Escherichia coli; assay: Antagonist activity at LasR in Escherichia coli assessed as reduction of AHL-induced GFP production at 100 uM
[3] = tested on: Escherichia coli; assay: Agonist activity at LasR in Escherichia coli at 100 uM
[4] = tested on: Pseudomonas aeruginosa; assay: Inhibition of quorum sensing activity in wild-type Pseudomonas aeruginosa PA14 assessed as inhibition of pyocyanin production at 100 uM by spectrophotometry relative to control; format: functional
How it was run: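 Wild-type P. aeruginosa PA14 cultures exposed to compound at 100 μM. Pyocyanin read as absorbance at 695 nm. Efficacy scaled so that wild-type pyocyanin level = 0% and absorbance equal to background medium = 100%.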

[5] = tested on: Escherichia coli; assay: Antagonist activity at RhlR in Escherichia coli assessed as reduction of AHL-induced GFP production at 100 uM
[6] = tested on: Pseudomonas aeruginosa; assay: Antimicrobial activity against wild-type Pseudomonas aeruginosa PA14; format: functional
[7] = tested on: Escherichia coli; assay: Agonist activity at RhlR in Escherichia coli at 100 uM
[8] = Effect on pyocyanin oxidation state in cell free culture fluid up to 17 hrs by spectrophotometry; format: ADME
How it was run: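 Cell-free culture fluids already containing pyocyanin incubated with compound, to test for a change in pyocyanin oxidation state independent of its production.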

[9] = tested on: Pseudomonas aeruginosa; assay: Inhibition of pyocyanin production in wild-type Pseudomonas aeruginosa PA14 assessed as down regulation of mexH relative to control; format: functional
How it was run: (§1)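 Wild-type PA14 cultures treated with compound, and a DMSO-treated culture served as control. RNA extracted and analysed by microarray. Genes counted as changed when expression differed by more than 2-fold.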

[10] = tested on: Pseudomonas aeruginosa; assay: Antibiofilm activity against wild-type static Pseudomonas aeruginosa PA14 at 100 uM by spectrophotometry; format: functional
[11] = tested on: Pseudomonas aeruginosa; assay: Inhibition of pyocyanin production in wild-type Pseudomonas aeruginosa PA14 assessed as down regulation of PA14_35160 relative to control; format: functional; how it was run: as §1
[12] = tested on: Pseudomonas aeruginosa; assay: Inhibition of pyocyanin production in wild-type Pseudomonas aeruginosa PA14 assessed as down regulation of katB relative to control; format: functional; how it was run: as §1
[13] = tested on: Pseudomonas aeruginosa; assay: Inhibition of pyocyanin production in wild-type Pseudomonas aeruginosa PA14 assessed as down regulation of PA14_22320 relative to control; format: functional; how it was run: as §1
[14] = tested on: Escherichia coli; assay: Competitive binding to RhlR in Escherichia coli at 100 to 500 uM
How it was run: (§2)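 Competition format: compound at 100 μM and 500 μM combined with increasing amounts of the receptor's native AHL (LasR or RhlR). Receptor response compared with a DMSO control.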

[15] = tested on: Pseudomonas aeruginosa; assay: Inhibition of pyocyanin production in wild-type Pseudomonas aeruginosa PA14 assessed as down regulation of katA relative to control; format: functional; how it was run: as §1
[16] = tested on: Pseudomonas aeruginosa; assay: Inhibition of pyocyanin production in wild-type Pseudomonas aeruginosa PA14 assessed as down regulation of fumC relative to control; format: functional; how it was run: as §1
[17] = tested on: Pseudomonas aeruginosa; assay: Inhibition of pyocyanin production in wild-type Pseudomonas aeruginosa PA14 assessed as down regulation of mexG relative to control; format: functional; how it was run: as §1
[18] = tested on: Escherichia coli; assay: Competitive binding to LasR in Escherichia coli at 100 to 500 uM; how it was run: as §2
[19] = tested on: Pseudomonas aeruginosa; assay: Inhibition of pyocyanin production in wild-type Pseudomonas aeruginosa PA14 assessed as down regulation of opmD relative to control; format: functional; how it was run: as §1
[20] = tested on: Pseudomonas aeruginosa; assay: Inhibition of pyocyanin production in wild-type Pseudomonas aeruginosa PA14 assessed as down regulation of PA14_03090 relative to control; format: functional; how it was run: as §1
[21] = tested on: Pseudomonas aeruginosa; assay: Inhibition of pyocyanin production in wild-type Pseudomonas aeruginosa PA14 assessed as down regulation of PA14_21530 relative to control; format: functional; how it was run: as §1
[22] = tested on: Pseudomonas aeruginosa; assay: Inhibition of pyocyanin production in wild-type Pseudomonas aeruginosa PA14 assessed as down regulation of trxB2 relative to control; format: functional; how it was run: as §1
[23] = tested on: Pseudomonas aeruginosa; assay: Inhibition of pyocyanin production in wild-type Pseudomonas aeruginosa PA14 assessed as down regulation of PA14_58040 relative to control; format: functional; how it was run: as §1
[24] = tested on: Pseudomonas aeruginosa; assay: Inhibition of pyocyanin production in wild-type Pseudomonas aeruginosa PA14 assessed as down regulation of PA14_51830 relative to control; format: functional; how it was run: as §1
[25] = tested on: Pseudomonas aeruginosa; assay: Inhibition of pyocyanin production in wild-type Pseudomonas aeruginosa PA14 assessed as down regulation of PA14_16310 relative to control; format: functional; how it was run: as §1
[26] = tested on: Pseudomonas aeruginosa; assay: Inhibition of pyocyanin production in wild-type Pseudomonas aeruginosa PA14 assessed as down regulation of mexI relative to control; format: functional; how it was run: as §1
[27] = tested on: Pseudomonas aeruginosa; assay: Inhibition of pyocyanin production in wild-type Pseudomonas aeruginosa PA14 assessed as down regulation of ahpF relative to control; format: functional; how it was run: as §1

IC50 [1]: 4.4 µM
Activity [2]: inactive
Activity [3]: inactive
Activity [5]: inactive
Activity [7]: inactive
SMILES: CCCCCCCCCCCC(=O)Nc1ccnc(F)c1
Efficacy [4]: 70%
Activity [6]: inactive

IC50 [1]: 0.16 µM
Activity [2]: inactive
Activity [3]: inactive
Activity [5]: inactive
Stability [8]: Stable
Activity [7]: inactive
SMILES: CCCCCCCCCC(=O)CC(=O)Nc1ccncc1
Efficacy [4]: 63%
Activity [6]: inactive

Activity [14]: inactive
IC50 [1]: 2.7 µM
Activity [18]: inactive
Activity [2]: inactive
Activity [3]: inactive
Activity [5]: inactive
Activity [7]: inactive
SMILES: O=C(CCCCCOc1cccc(Br)c1)Nc1ccnc(C(F)(F)F)c1
fold change (FC) [9]: 2.93
Activity [10]: inactive
fold change (FC) [11]: 4.93
fold change (FC) [12]: 4.15
fold change (FC) [13]: 35.99
fold change (FC) [15]: 20.8
fold change (FC) [16]: 2.71
fold change (FC) [17]: 2.68
fold change (FC) [19]: 2.5
fold change (FC) [20]: 14.35
Efficacy [4]: 99%
fold change (FC) [21]: 44.39
fold change (FC) [22]: 27.79
fold change (FC) [23]: 5.67
fold change (FC) [24]: 5.6
fold change (FC) [25]: 3.27
Activity [6]: inactive
fold change (FC) [26]: 2.84
fold change (FC) [27]: 33.03

IC50 [1]: 6.3 µM
Activity [2]: inactive
Activity [3]: inactive
Activity [5]: inactive
Activity [7]: inactive
SMILES: O=C(CCCCCOc1cccc(F)c1)Nc1ccnc(C(F)(F)F)c1
Efficacy [4]: 103%
Activity [6]: inactive

SMILES: CCCCCCCCCCCC(=O)Nc1ccnc(C)c1
Efficacy [4]: -19%
Activity [6]: inactive

SMILES: O=C(CCCCCOc1ccc(F)cc1)Nc1ccnc(C(F)(F)F)c1
Efficacy [4]: 54%
Activity [6]: inactive

SMILES: CCCCCCCCCC(=O)CC(=O)Nc1cnccn1
Efficacy [4]: 21%
Activity [6]: inactive

SMILES: O=C(CCCCCOc1ccccc1O)Nc1ccnc(C(F)(F)F)c1
Efficacy [4]: 95%
Activity [6]: inactive

SMILES: N#Cc1cccc(OCCCCCC(=O)Nc2ccnc(C(F)(F)F)c2)c1
Efficacy [4]: 0.48%
Activity [6]: inactive

SMILES: COc1cc(NC(=O)CCCCCOc2cccc(Br)c2)ccn1
Efficacy [4]: 73%
Activity [6]: inactive

SMILES: O=C(CCCCCOc1ccccc1Br)Nc1ccnc(C(F)(F)F)c1
Efficacy [4]: 94%
Activity [6]: inactive

SMILES: O=C(CCCCCOc1cccc(Br)c1)Nc1ccncn1
Efficacy [4]: 27%
Activity [6]: inactive

SMILES: CCCCCCCCCCCC(=O)Nc1c(F)c(F)nc(F)c1F
Efficacy [4]: -12%
Activity [6]: inactive

SMILES: CCCCCCCCCCCC(=O)N1CCN(c2ccncc2)CC1
Efficacy [4]: -42%
Activity [6]: inactive
